The source made the active and inactive calls. The rule behind the calls is not given here.
Assays:
[1] = target: T1, Transient receptor potential cation channel subfamily V member 2 (Rattus norvegicus, UniProt Q9WUD2); assay: Antagonist activity at recombinant rat TRPV2 expressed in HEK293 cells assessed as inhibition of CBD-induced Ca2+ levels preincubated for 5 mins followed by agonist addition by Fuo-4-AM based spectrofluorimetry; format: cell-based
T1 sequence (Q9WUD2 whole entry): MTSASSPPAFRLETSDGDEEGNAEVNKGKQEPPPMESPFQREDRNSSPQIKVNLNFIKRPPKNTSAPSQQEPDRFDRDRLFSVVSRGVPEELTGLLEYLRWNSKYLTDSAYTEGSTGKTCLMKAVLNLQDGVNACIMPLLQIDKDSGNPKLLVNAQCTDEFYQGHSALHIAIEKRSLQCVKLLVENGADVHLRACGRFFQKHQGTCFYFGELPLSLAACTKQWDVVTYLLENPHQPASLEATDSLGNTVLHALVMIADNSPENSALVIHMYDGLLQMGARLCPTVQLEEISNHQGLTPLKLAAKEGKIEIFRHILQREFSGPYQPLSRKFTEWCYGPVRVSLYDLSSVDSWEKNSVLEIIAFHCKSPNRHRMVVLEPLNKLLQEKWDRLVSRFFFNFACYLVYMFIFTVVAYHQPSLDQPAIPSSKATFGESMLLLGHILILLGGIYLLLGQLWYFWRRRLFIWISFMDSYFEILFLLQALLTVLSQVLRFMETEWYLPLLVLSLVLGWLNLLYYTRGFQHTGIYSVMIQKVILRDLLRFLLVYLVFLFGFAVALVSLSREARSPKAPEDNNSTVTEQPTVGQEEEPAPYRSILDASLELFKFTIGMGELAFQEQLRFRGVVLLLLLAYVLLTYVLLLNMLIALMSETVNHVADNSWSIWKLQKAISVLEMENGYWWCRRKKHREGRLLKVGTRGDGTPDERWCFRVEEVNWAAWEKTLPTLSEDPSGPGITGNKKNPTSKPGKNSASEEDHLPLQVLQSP
Method in brief: (§1)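 HEK-293 cells heterologously expressing rat TRPV2, fluorometric intracellular Ca2+ assay. Cells are preincubated 5 min with varying test concentrations, then challenged with LPC (3 µM) or CBD (2 µM). Inhibition of the agonist-evoked [Ca2+]i rise gives IC50 (µM).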

[2] = target: T1, Transient receptor potential cation channel subfamily V member 2; assay: Antagonist activity at recombinant rat TRPV2 expressed in HEK293 cells assessed as inhibition of LPC-induced Ca2+ levels preincubated for 5 mins followed by agonist addition by Fuo-4-AM based spectrofluorimetry; format: cell-based; method in brief: as §1
[3] = target: T2, Transient receptor potential cation channel subfamily V member 2 (Rattus norvegicus) (UniProt Q9WUD2); assay: Non-competitive antagonist activity at recombinant rat TRPV2 expressed in HEK293 cells assessed as inhibition of CBD-induced Ca2+ levels preincubated for 5 mins followed by agonist addition by Fuo-4-AM dependent spectrofluorimetry based Schild analysis; format: cell-based
T2 sequence (whole entry): T1 sequence (Q9WUD2 whole entry)
Method in brief: (§2)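 Schild analysis in rat TRPV2-HEK-293 cells by fluorometric Ca2+ assay. Full LPC or CBD concentration–response curves are run at increasing antagonist concentrations. Each agonist concentration is expressed as percent of its effect at 2x10-4 M without antagonist.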

[4] = target: T2, Transient receptor potential cation channel subfamily V member 2 (Rattus norvegicus); assay: Non-competitive antagonist activity at recombinant rat TRPV2 expressed in HEK293 cells assessed as inhibition of LPC-induced Ca2+ levels preincubated for 5 mins followed by agonist addition by Fuo-4-AM dependent spectrofluorimetry based Schild analysis; format: cell-based; method in brief: as §2
[5] = target: Transient receptor potential cation channel subfamily V member 1 (Homo sapiens, UniProt Q8NER1); assay: Agonist activity at recombinant human TRPV1 expressed in HEK293 cells assessed as induction of Ca2+ levels by Fuo-4-AM based spectrofluorimetry
Transient receptor potential cation channel subfamily V member 1, sequence (Q8NER1 whole entry): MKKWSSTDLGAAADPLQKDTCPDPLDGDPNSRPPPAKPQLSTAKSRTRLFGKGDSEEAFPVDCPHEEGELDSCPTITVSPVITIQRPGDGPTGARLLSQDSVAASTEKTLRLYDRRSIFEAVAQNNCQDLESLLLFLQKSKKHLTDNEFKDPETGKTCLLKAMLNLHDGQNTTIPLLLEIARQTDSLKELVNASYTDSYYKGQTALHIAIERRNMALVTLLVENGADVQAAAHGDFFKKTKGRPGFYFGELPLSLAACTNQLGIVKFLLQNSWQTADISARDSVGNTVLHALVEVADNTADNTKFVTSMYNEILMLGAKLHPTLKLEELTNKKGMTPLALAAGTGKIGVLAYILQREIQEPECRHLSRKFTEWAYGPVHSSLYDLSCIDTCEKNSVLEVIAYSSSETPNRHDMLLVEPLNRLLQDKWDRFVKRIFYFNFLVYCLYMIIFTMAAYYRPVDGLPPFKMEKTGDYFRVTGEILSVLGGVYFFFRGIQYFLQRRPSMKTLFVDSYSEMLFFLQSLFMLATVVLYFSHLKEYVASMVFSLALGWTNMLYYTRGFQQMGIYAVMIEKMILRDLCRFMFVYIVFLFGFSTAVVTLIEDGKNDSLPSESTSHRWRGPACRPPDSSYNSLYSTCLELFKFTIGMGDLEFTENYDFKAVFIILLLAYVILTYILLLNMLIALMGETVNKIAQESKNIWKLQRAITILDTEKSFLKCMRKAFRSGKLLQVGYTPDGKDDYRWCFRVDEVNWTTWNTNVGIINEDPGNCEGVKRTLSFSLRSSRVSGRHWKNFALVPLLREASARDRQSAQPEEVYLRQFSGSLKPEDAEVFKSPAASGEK

SMILES	IC50 [1]	IC50 [2]	inhibition [3]	inhibition [4]	EC50 [5]
CCCCCCCC/C=C\CCCCCCCC(=O)NCCO [OLEOYLETHANOLAMIDE]	5400 nM	1800 nM	–	–	–
CCCCCC[C@@H](O)C/C=C/CCCCCCCC(=O)NCc1ccc(O)c(OC)c1	7500 nM	> 10000 nM	–	–	–
CCCCCCCCCCCCCCCCCC(N)=O [OCTADECANOIC ACID AMIDE]	> 10000 nM	> 10000 nM	–	–	–
CCCCCC[C@H](C/C=C\CCCCCCCCSCCC(=O)NCc1ccc(O)c(OC)c1)OC(=O)Cc1ccccc1	–	> 10000 nM	–	–	–
CCCCCCCCCCCCCCCCOC(=O)CSC[C@H](N)C(=O)NCc1ccc(O)c(OC)c1	–	1400 nM	–	–	–
CCCCCCCCCCCCCCCCSCCC(=O)NCc1ccc(O)c(OC)c1	–	3800 nM	–	–	–
CCCCCCCCCCCCCCCCCCCC(=O)NCc1ccc(O)c(OC)c1	> 10000 nM	3100 nM	–	–	–
CCCCCCCC/C=C\CCCCCCCC[Se]C[C@H](N)C(=O)NCc1ccc(O)c(OC)c1	980 nM	1700 nM	Active	Active	–
CCCCCCCCCCCCCCCC(=O)N/N=C/c1ccc(O)c(OC)c1	6000 nM	280 nM	–	–	–
CCCCCC/C=C\CCCCCCCC(=O)NCCO	1700 nM	3500 nM	–	–	–
CCCCCCCC/C=C\CCCCCCCCCCCC(N)=O	7100 nM	670 nM	–	–	–
CCCCCCCC/C=C\CCCCCCCC(=O)N/N=C/c1ccc(O)c(OC)c1	3000 nM	120 nM	–	–	–
CCCCC/C=C\C/C=C\CCCCCCCC[Se]CCC(=O)NCc1ccc(O)c(OC)c1	2300 nM	1400 nM	–	–	–
CCCCCCCCCCCCCCCCSC[C@H](N)C(=O)NCc1ccc(O)c(OC)c1	–	1400 nM	–	–	–
CCCCCCCC/C=C\CCCCCCCCCCCC(=O)O [ERUCIC ACID]	> 10000 nM	> 10000 nM	–	–	–
CCCCCC[C@@H](O)C/C=C\CCCCCCCC[Se]CCC(=O)NCc1ccc(O)c(OC)c1	1400 nM	> 10000 nM	Active	–	–
CCCCCCCC/C=C\CCCCCCCC[Se]CCC(=O)NCc1ccc(O)c(OC)c1	3200 nM	1800 nM	–	–	–
CCCCCCCCCCCCCCCCCCCC(N)=O	> 10000 nM	> 10000 nM	–	–	–
CCCCC/C=C\C/C=C\CCCCCCCC(=O)NCc1ccc(O)c(OC)c1	2100 nM	2600 nM	–	–	–
CCCCC/C=C\C/C=C\CCCCCCCCCCCC(=O)NCc1ccc(O)c(OC)c1	1800 nM	820 nM	–	–	–
CCCCCCC(=O)CC(O)CCCCCCCCC(=O)NCc1ccc(O)c(OC)c1 (configuration not stated)	> 10000 nM	> 10000 nM	–	–	–
CCCCC/C=C\C/C=C\CCCCCCCC(=O)NCCO [LINOLEOYLETHANOLAMIDE]	650 nM	1400 nM	–	–	–
CCCCCCCCCCCCCCCCCC(=O)NCCO [N-(2-HYDROXYETHYL)STEARAMIDE]	> 10000 nM	> 10000 nM	–	–	–
CCCCCCCCCCCCCCCCCC(=O)NCc1ccc(O)c(OC)c1	> 10000 nM	> 10000 nM	–	–	–
CCCCCCCC/C=C\CCCCCCCCSC[C@H](N)C(=O)NCc1ccc(O)c(OC)c1	–	1900 nM	–	–	–
CCCCCCCCCCCCCCCCCCCC(=O)O [ARACHIDIC ACID]	> 10000 nM	> 10000 nM	–	–	–

SMILES	IC50 [1]	IC50 [2]	inhibition [3]	inhibition [4]	EC50 [5]
CCCCCCCC/C=C\CCCCCCCC(N)=O [OLEAMIDE]	2100 nM	2100 nM	–	–	–
CCCCCCCCCCCCCCCCCCCC(=O)NCCO	> 10000 nM	> 10000 nM	–	–	–
CCCCC/C=C\C/C=C\CCCCCCCC(N)=O	1200 nM	2200 nM	–	–	–
NCCOB(c1ccccc1)c1ccccc1	–	–	–	–	129000 nM
CCCCCCCCCCCCCCCC(=O)O [PALMITIC ACID]	> 10000 nM	> 10000 nM	–	–	–
CCCCCCCC/C=C\CCCCCCCCSCCC(=O)NCc1ccc(O)c(OC)c1	–	2500 nM	–	–	–
CCCCCCCC/C=C\CCCCCCCC(=O)O [OLEIC ACID]	> 10000 nM	> 10000 nM	–	–	–
CC/C=C\C/C=C\C/C=C\C/C=C\C/C=C\CCCC(=O)NCCO	2300 nM	> 10000 nM	–	–	–
CCCCCCCCCCCCCCCC(=O)NCCO [PALMIDROL]	> 10000 nM	> 10000 nM	–	–	–
CCCCCCCC/C=C\CCCCCCCCCCCC(=O)NCc1ccc(O)c(OC)c1	1500 nM	490 nM	–	–	–
CCCCCC[C@H](C/C=C\CCCCCCCC[Se]CCC(=O)NCc1ccc(O)c(OC)c1)OC(=O)Cc1ccccc1	2300 nM	> 10000 nM	–	–	–
CC/C=C\C/C=C\C/C=C\C/C=C\C/C=C\C/C=C\CCC(=O)NCCO	1630 nM	> 10000 nM	–	–	–
CCCCCC[C@@H](O)C/C=C\CCCCCCCCSCCC(=O)NCc1ccc(O)c(OC)c1	–	> 10000 nM	–	–	–
CCCCCCCCCCCCCCCCOC(=O)CSCCC(=O)NCc1ccc(O)c(OC)c1	–	> 10000 nM	–	–	–
CCCCC/C=C\C/C=C\C/C=C\C/C=C\CCCC(=O)O [ARACHIDONIC ACID]	> 10000 nM	> 10000 nM	–	–	–
CCCCCCCC/C=C\CCCCCCCCCCCC(=O)NCCO	> 10000 nM	740 nM	–	Active	–
CCCCCCCCCCCCCCCC[Se]C[C@H](N)C(=O)NCc1ccc(O)c(OC)c1	–	1200 nM	–	–	–
CCCCC/C=C\C/C=C\C/C=C\C/C=C\CCCC(=O)NCCO [ANANDAMIDE]	960 nM	8600 nM	–	–	–
CCCCCCCCCCCCCCCC[Se]CCC(=O)NCc1ccc(O)c(OC)c1	–	4300 nM	–	–	–
CCCCCCCC/C=C\CCCCCCCC(=O)NCc1ccc(O)c(OC)c1 [OLVANIL]	1700 nM	160 nM	Active	Active	–
CCCCCCCCCCCCCCCC(=O)NCc1ccc(O)c(OC)c1	> 10000 nM	> 10000 nM	–	–	–
CCCCC/C=C\C/C=C\CCCCCCCCSCCC(=O)NCc1ccc(O)c(OC)c1	2800 nM	1400 nM	–	–	–
CCCCC/C=C\C/C=C\CCCCCCCCCCCC(=O)O	> 10000 nM	> 10000 nM	–	–	–
CCCCCCCCCCCCCCCC(N)=O [PALMITAMIDE]	> 10000 nM	> 10000 nM	–	–	–
CCCCCCC(=O)C/C=C/CCCCCCCC(=O)NCc1ccc(O)c(OC)c1	4400 nM	> 10000 nM	–	–	–
